The source made the active and inactive calls. No cut-off for these calls is given here.
Columns and labels:
[1] = Inhibition of p47phox/p22phox interaction by ELISA
Homo sapiens [2] = organism: Homo sapiens; assay: (§1) Inhibition of NADPH oxidase in human HUVEC assessed as inhibition of superoxide anion generation by cytochrome-C reduction assay
Outline: (§2)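 HUVEC (10^5 cells/mL) in phenol red-free DMEM, 10 min at 37°C. LDL (100 μg/mL) activates oxidase. Compound 0–1000 μM with NADPH 100 μM and cytochrome c 250 μM, ±SOD 200 μg/mL, 30 min at room temperature. A550 read. Superoxide taken from the SOD-inhibitable difference using ε 18.7 cm−1mM−1; triplicate.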

[3] = as §1; outline: as §2
Homo sapiens [4] = organism: Homo sapiens; assay: Inhibition of NADPH oxidase in human HUVEC assessed as inhibition of superoxide anion generation by DHE staining confocal microscopy
Outline: (§3)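 HUVEC in phenol red-free DMEM exposed to compound 0–1 mM for 2 h, washed twice in PBS, resuspended in fresh DMEM. NADPH oxidase activated with PMA (1 μM) for 30 min, then DHE (3 μM) for 30 min, then NADPH (100 μM); kept in dark. Oxyethidium red fluorescence imaged by confocal microscopy, qualitative.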

Homo sapiens [5] = organism: Homo sapiens; assay: Inhibition of NADPH oxidase in human HUVEC assessed as inhibition of superoxide anion generation up to 1 mM by DHE staining confocal microscopy; outline: as §3

Activity (Homo sapiens [5])	SMILES	IC50 [1] [µM]	logIC50 [1]	logIC50 (Homo sapiens [2])	IC50 [3] [µM]	Activity (Homo sapiens [4])
	COC1=CC(C(C)=O)=C/C(=C2\C(=O)C(OC)=C(c3cc(C(C)=O)cc(OC)c3O)C(C(C)=O)=C2O)C1=O	1.6	0.2	-1.51	0.03	Active
inactive	COc1cc(C(C)=O)ccc1O [APOCYNIN]	61000	4.78	3.04	1090	
